Data set [1] concerns L929. Kind of data set: Cytotoxicity against mouse L929 cells by MTT assay. It counts as functional, cell-based. In outline:
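MTT assay in mouse L929 cells (1.8 × 10⁴ cells/well) in RPMI-1640 with 10% FBS. Compound added in distilled water or 10% DMSO (added solution), then 48 h at 37 °C, 5% CO₂. MTT 4 h, formazan dissolved in DMSO, absorbance read at 570 and 655 nm. EC50 from dose-response curve.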
(Tetrazolium assays rely on reduction of a dye to a coloured formazan, in cell work by metabolically active cells.)

For data set [2], the system named is Plasmodium falciparum. The experiment in a line: Antimalarial activity against chloroquine-resistant Plasmodium falciparum K1 by pLDH reporter assay. The format is functional, organism-based. In outline:
(§1)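 P. falciparum cultured in human A+ erythrocytes in RPMI-1640 (25 mM HEPES, hypoxanthine, gentamicin) with 10% human plasma, 37 °C, 93% N2/4% CO2/3% O2. Asynchronous parasites at 2.0% hematocrit, 0.5% parasitaemia. Compound added in water or 5% DMSO, 72 h at 37 °C. pLDH read-out: Malstat, then NBT/PES, formazan at 650 nm. EC50 from dose-response curve.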
Background: In a reporter assay the amount or activity of a reporter protein is the signal.

The test system of data set [3] is Plasmodium falciparum. The experiment in a line: Antimalarial activity against chloroquine-sensitive Plasmodium falciparum FCR3 by pLDH reporter assay. It counts as functional, organism-based. An outline of the steps:
as §1

Data set [4] relates to Plasmodium berghei. Kind of data set: Antimalarial activity against Plasmodium berghei NK65 infected ICR mice (Mus musculus) peroral dose. The format is functional. In outline:
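P. berghei NK65 4-day suppressive test. Male ICR mice (18-20 g) infected i.v. with 10⁶ parasitized red cells. Compounds suspended in 5% gum arabic, given orally 2 h post-infection (Day 0), then once daily Days 1-3. Day 4 tail-vein blood, parasitaemia from thin blood films; ED50 from dose-response curve.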

A short description of data set [5]: Therapeutic index; LD50 for ICR mice (Mus musculus)/ED50 against Plasmodium berghei NK65. The settings on record: read-out: Ratio LD50/ED50. In outline: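 Index is mouse LD50 (oral acute toxicity) divided by oral ED50 against P. berghei in mice. For ED50, a 4-day suppressive test was used. Male ICR mice (18-20 g) were inoculated iv with 10⁶ parasitized RBC. Compound was given po in 5% gum arabic 2 h post-infection, then once daily on days 1-3. Parasitaemia was read from tail-blood thin films on day 4.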

Data set [6] can be described thus: Toxicity in po dosed ICR mouse. The format is organism-based. The settings on record: in vivo. In outline:
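Acute toxicity in mice, compound given orally. LD50 determined.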

Data set [7] relates to L929. Kind of data set: Selectivity for L929 cells over Plasmodium falciparum FCR3 as EC50 ratio. The format is functional. In outline:
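Ratio of L929 EC50 to P. falciparum FCR-3 EC50. L929 EC50 by 48 h MTT assay. FCR-3 EC50 by pLDH assay: asynchronous parasites in human erythrocytes (2.0% hematocrit, 0.5% parasitaemia), RPMI with 10% human plasma. Incubated 72 h at 37 °C under 93% N₂/4% CO₂/3% O₂. Malstat/NBT-PES read-out at 650 nm; EC50 from dose-response curves.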

The results in this text go back to ChEMBL document CHEMBL1138962, “Exploration of a new type of antimalarial compounds based on febrifugine” (J Med Chem, 2006).

A word on the EC50: it is the concentration at which the effect is half-maximal. Low readings indicate greater potency, high ones weaker potency. A word on the ED50: it is the dose at which the effect has come halfway, by size or by number of responders. Read a high ED50 as a need for a large dose. Broadly, the LD50 is the dose expected to kill half of the subjects tested. Lower therefore signals greater toxicity.

SMILES strings stand for the structures. Values after ≈ are worked out from the molar mass of the structure shown. Bounds are passed on as bounds.

With `O=C(C[C@H]1NCCC[C@@H]1O)Nc1nc(O)c2ccccc2n1`, the EC50 is more than 100 µg/mL in data set [1], more than 1 µg/mL in data set [2] and more than 1 µg/mL in data set [3].

For `O=C(CN1CCCC(O)C1)Cn1cnc2ccccc2c1=O` (stereo not drawn), the EC50 in data set [1] is more than 100 µg/mL; in data set [2] it was more than 1 µg/mL; in data set [3], more than 1 µg/mL.

On to `O=C(COC1CCCNC1)Cn1cnc2ccccc2c1=O` (stereo not drawn), for which the concentration for a half-maximal effect (EC50) is more than 100 µg/mL in data set [1], more than 1 µg/mL in data set [2] and more than 1 µg/mL in data set [3].

As to `O=c1c2ccccc2ncn1CCC[C@H]1NCCC[C@@H]1O`, the EC50 in data set [1] amounted to 4.45 µg/mL (≈ 15.5 µM); in data set [2], 0.0236 µg/mL (≈ 0.0821 µM); in data set [3], 0.0225 µg/mL (≈ 0.0783 µM). Besides, the 50% effect level in data set [4] (Plasmodium berghei, NK65, po) (ED50) was put at a dose of 22.5 mg/kg. The selectivity ratio in data set [5] is more than 14. Further, in data set [6], the LD50 is more than 320 mg/kg. Also, the “Ratio EC50” value in data set [7] is recorded as 198.

For `O=c1c2ccccc2ncn1CCCC[C@H]1NCCC[C@@H]1O`, the values for the EC50 in data set [1], in data set [2] and in data set [3] were more than 100 µg/mL, more than 1 µg/mL and more than 1 µg/mL, respectively.

Take `O=c1c2ccccc2ncn1CC[C@H]1NCCC[C@@H]1O`: the 50% effective concentration (EC50) is more than 100 µg/mL in data set [1], more than 1 µg/mL in data set [2] and more than 1 µg/mL in data set [3].

Turning to `CC[C@H](O)[C@@H](CC(=O)Cn1cnc2ccccc2c1=O)NC`, the concentration giving a half-maximal response (EC50) was 6.44 µg/mL (≈ 21.2 µM) in data set [1], more than 1 µg/mL in data set [2] and more than 1 µg/mL in data set [3]. Besides, in data set [7], the “Ratio EC50” value is given as less than 6.44.

With `O=C(C[C@H]1NCCC[C@@H]1O)Cn1cnc2ccsc2c1=O` (relative stereo), the EC50 in data set [1] worked out at 0.563 µg/mL (≈ 1.83 µM); in data set [2] it was 0.00319 µg/mL (≈ 0.0104 µM); in data set [3], 0.00306 µg/mL (≈ 0.00996 µM). The compound further showed an ED50 in data set [4] of 2.95 mg/kg. Also, the selectivity ratio in data set [5] stood at 30. In data set [6], this compound gave an LD50 of 88 mg/kg. The “Ratio EC50” value in data set [7] was 184.

Take `Cc1nc2ccccc2c(=O)n1CC(=O)C[C@H]1NCCC[C@@H]1O` (relative stereo): the EC50 in data set [1] was found to be 15.6 µg/mL (≈ 49.5 µM); in data set [2], 0.19 µg/mL (≈ 0.602 µM); in data set [3] it was 0.116 µg/mL (≈ 0.368 µM). The “Ratio EC50” value in data set [7] was 134.

As for `O=C(C[C@H]1NCCC[C@@H]1O)Cn1nnc2ccccc2c1=O` (relative stereo), the values for the EC50 in data set [1] and in data set [3] were 16.4 µg/mL (≈ 54.2 µM) and 0.154 µg/mL (≈ 0.509 µM), respectively. Moreover, in data set [7], the “Ratio EC50” value is 106.

Regarding `O=C(C[C@H]1NCCC[C@@H]1O)Cn1ccc(=O)c2ccccc21` (relative stereo), the EC50 was more than 100 µg/mL in data set [1], more than 1 µg/mL in data set [2] and more than 1 µg/mL in data set [3].

`O=C(C[C@H]1NCCC[C@@H]1O)Cn1cnc2ncnc-2c1O` (relative stereo): the results for the EC50 in data set [1], in data set [2] and in data set [3] were more than 100 µg/mL, 0.943 µg/mL (≈ 3.24 µM) and 0.506 µg/mL (≈ 1.74 µM), respectively. The “Ratio EC50” value in data set [7] was more than 198.

In the case of `O=C(C[C@H]1NCCC[C@@H]1O)Cn1cnc2ccc(F)cc2c1=O` (relative stereo), the EC50 in data set [1] came out at 0.079 µg/mL (≈ 0.247 µM); in data set [2], 0.000916 µg/mL (≈ 0.00287 µM); in data set [3], 0.00073 µg/mL (≈ 0.00229 µM). In addition, the LD50 in data set [6] is less than 2.5 mg/kg. Further, the “Ratio EC50” value in data set [7] is 108.

As to `O=C(C[C@@H]1NCCC[C@H]1O)Cn1cnc2ccccc2c1=O` (single isomer, unassigned) [FEBRIFUGINE], the EC50 amounted to 0.167 µg/mL (≈ 0.554 µM) in data set [1], 0.0014 µg/mL (≈ 0.00465 µM) in data set [2] and 0.00142 µg/mL (≈ 0.00471 µM) in data set [3]. The compound further displayed an ED50 in data set [4] (Plasmodium berghei, NK65, po) of 0.41 mg/kg. Besides, in data set [5], the selectivity ratio was 17. Besides, in data set [6], the LD50 was 7.1 mg/kg. Further, the “Ratio EC50” value in data set [7] turned out to be 118.

For `C[C@@H]1CC[C@H]2[C@@H](C)C(=O)O[C@@H]3O[C@@]4(C)CC[C@@H]1[C@]32OO4` [ARTEMISININ], the 50% effective concentration (EC50) is more than 100 µg/mL in data set [1], 0.0117 µg/mL (≈ 0.0414 µM) in data set [2] and 0.0179 µg/mL (≈ 0.0634 µM) in data set [3]. The “Ratio EC50” value in data set [7] was more than 5590.

Regarding `CCN(CC)CCCC(C)Nc1ccnc2cc(Cl)ccc12` (stereo not drawn) [CHLOROQUINE], the EC50 in data set [1] turned out to be 18.6 µg/mL (≈ 58.1 µM); in data set [2], 0.375 µg/mL (≈ 1.17 µM); in data set [3] it was 0.0475 µg/mL (≈ 0.148 µM). For the same compound, the 50% effective dose (ED50) in data set [4] (Plasmodium berghei, NK65, po) is 1.53 mg/kg. Also, in data set [7], the “Ratio EC50” value turned out to be 392.
